Reference: paper PMC4899269 (Structure (London, England : 1993), 2016)
Where no end group is shown, it is not given here.

Assays:
[1] = tested on: JAK1 FERM–SH2; assay: Co-purification and size exclusion chromatography of JAK1/receptor complexes; format: binding, human; conditions: large scale co-expression, Ni-IMAC, TEV cleavage, SDS-PAGE
In short: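 His-JAK1 FERM–SH2 (G35–K559) co-expressed in insect cells with one of two GST-tagged partners, co-infected at 1:1 viral ratio: GST-IFNLR1 (K250–T299), or a chimera of IFNLR residues K250–R260 fused to IL-10RA K264–K303. Lysates purified by Ni-IMAC then SEC. Complex fractions TEV-cleaved and put through a second SEC round.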

[2] = biological target: JAK1 FERM–SH2 I240F (human, UniProt P23458 35-559, Ile240 to phenylalanine); assay: BLI
[3] = biological target: JAK1 FERM–SH2 I240L (human, UniProt P23458 35-559, Ile240 to leucine); assay: BLI
[4] = biological target: human JAK1 FERM–SH2 (as used in BioLayer Interferometry) (human, UniProt P23458 35-559); assay: BLI
[5] = biological target: human JAK1 FERM–SH2 (residues 35–559), His tag released with TEV (human, UniProt P23458 35-559); assay: SEC-MALS
Sequence of human JAK1 FERM–SH2 (residues 35–559), His tag released with TEV (P23458 35-559): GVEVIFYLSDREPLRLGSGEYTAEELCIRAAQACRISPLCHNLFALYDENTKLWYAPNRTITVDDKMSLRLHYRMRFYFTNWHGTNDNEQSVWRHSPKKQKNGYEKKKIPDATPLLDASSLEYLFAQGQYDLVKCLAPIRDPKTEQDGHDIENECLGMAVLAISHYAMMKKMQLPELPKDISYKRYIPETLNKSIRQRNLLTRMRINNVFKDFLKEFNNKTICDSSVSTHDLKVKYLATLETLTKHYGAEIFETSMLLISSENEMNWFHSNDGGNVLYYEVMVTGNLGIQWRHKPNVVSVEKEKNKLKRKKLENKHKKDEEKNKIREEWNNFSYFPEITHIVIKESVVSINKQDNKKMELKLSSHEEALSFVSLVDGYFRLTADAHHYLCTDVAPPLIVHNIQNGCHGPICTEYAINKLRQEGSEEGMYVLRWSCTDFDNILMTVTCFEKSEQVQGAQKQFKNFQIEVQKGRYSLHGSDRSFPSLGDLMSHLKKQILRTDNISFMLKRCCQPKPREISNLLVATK

Sequence of human JAK1 FERM–SH2 (as used in BioLayer Interferometry) (P23458 35-559): as above
Sequence of JAK1 FERM–SH2 I240F (P23458 35-559 I240F): as the sequence (P23458 35-559) above, with I206F counted along it
Sequence of JAK1 FERM–SH2 I240L (P23458 35-559 I240L): as the sequence (P23458 35-559) above, with I206L counted along it

Molecule | complex formation with JAK1 on purification / SEC (in words) [1] | koff [4] | kon [4] | further results
IL10RA: GST-tagged human receptor cytoplasmic fragment with putative box1 and box2 motifs ({GST}-QLYVRRRKKLPSVLLFKKPSPFIFISQRPSPETQDTIHPLDEEAFLK) | formed a stable complex with JAK1 | – | – | –
peptide containing IFNLR1 box1 and box2: GST-tagged IFNLR1 box1/box2 fragment (residues 250–299), co-expressed with JAK1 ({GST}-KTLMGNPWFQRAKMPRALDFSGHTHPVATFQPSRPESVNDLFLCPQKELT) | form a stable complex with JAK1 | – | – | –
KTLMGNPWFQRAKMPRALDFSGHTHPVATFQPSRPESVNDLFLCPQKELT (peptide, UniProt Q8IU57 250-299, looked up, also: biotin, position not given here) [biotinylated IFNLR1 box1/box2 peptide (residues 250–299)] | – | 0.00355 s⁻¹ | 50400 M⁻¹ s⁻¹ | –
KTLMGNPWFQRAKMPRALDFSGHTHPVATFQPSRPESVND (peptide, UniProt Q8IU57 250-289, looked up, also: biotin, position not given here) [biotinylated IFNLR1 box1Δbox2 peptide (residues 250–289)] | – | 0.0544 s⁻¹ | 34600 M⁻¹ s⁻¹ | –
KTLMGNPWFQRAKMPRALDFSGHTHPVATFQPSRPESVNDLFLCPQKELT (peptide, UniProt Q8IU57 250-299, looked up) [IFNLR1 box1/box2 peptide (residues 250–299), GST released with TEV] | – | – | – | stoichiometry N [5]: 1

More lines, main results first:

complex formation with JAK1 on purification / SEC (in words) [1] | koff [4] | kon [4] | Molecule | further results
did not co-purify with JAK1 | – | – | box2 fragment of IFNLR1: GST-tagged fragment of IFNLR1 containing box2 sequences (residues 270–299) ({GST}-SGHTHPVATFQPSRPESVNDLFLCPQKELT) | –
– | 0.089 s⁻¹ | 72500 M⁻¹ s⁻¹ | KTLMGNPWFQRAKMPRALDFS (peptide, UniProt Q8IU57 250-270, looked up, also: biotin, position not given here) [biotinylated IFNLR1 box1 peptide (residues 250–270)] | binding result [2]: binds; binding result [3]: binds
